Measurements pooled from the literature.
Lines come from different studies, so protocols differ.
Target: Protein kinase C epsilon type (PRKCE, Homo sapiens, UniProt Q02156)
Residues used in one study (Q02156 1-737): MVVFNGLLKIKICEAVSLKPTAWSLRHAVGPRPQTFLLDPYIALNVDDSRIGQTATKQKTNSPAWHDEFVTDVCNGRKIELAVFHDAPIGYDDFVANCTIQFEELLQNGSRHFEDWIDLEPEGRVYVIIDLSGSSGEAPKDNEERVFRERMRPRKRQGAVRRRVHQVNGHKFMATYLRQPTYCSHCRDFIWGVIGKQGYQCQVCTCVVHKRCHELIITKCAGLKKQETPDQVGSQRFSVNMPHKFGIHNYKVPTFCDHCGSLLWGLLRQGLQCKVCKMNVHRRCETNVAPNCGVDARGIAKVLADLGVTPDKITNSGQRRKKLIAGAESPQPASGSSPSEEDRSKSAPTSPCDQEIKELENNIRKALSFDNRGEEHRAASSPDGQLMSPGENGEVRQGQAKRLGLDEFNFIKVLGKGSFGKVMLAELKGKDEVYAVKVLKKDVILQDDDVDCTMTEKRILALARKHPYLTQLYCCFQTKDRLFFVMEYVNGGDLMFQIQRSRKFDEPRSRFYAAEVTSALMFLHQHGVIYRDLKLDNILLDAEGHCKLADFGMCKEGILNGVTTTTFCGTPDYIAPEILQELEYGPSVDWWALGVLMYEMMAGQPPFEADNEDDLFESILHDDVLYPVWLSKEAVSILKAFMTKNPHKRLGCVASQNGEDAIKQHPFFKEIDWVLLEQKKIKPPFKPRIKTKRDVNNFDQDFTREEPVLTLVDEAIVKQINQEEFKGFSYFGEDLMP

COc1ncccc1-c1cnn2ccc(N3CCN(C(=O)OC(C)C)CC3)nc12  remaining binding (binding, competition with immobilised ligand; 1 µM): 76%
C#Cc1n[nH]c2c(-c3cn([C@@H](C)c4ccccn4)c(=O)[nH]c3=O)cc(F)cc12  inhibition (enzyme activity, inhibitor; 0.1 µM): 4.1%
Cn1cc(-c2cc(F)cc(N3CCn4c(cc5c4CCCC5)C3=O)c2CO)cc(Nc2ccc(N3CCN(C4COC4)CC3)cn2)c1=O  inhibition (enzyme activity, inhibitor; 0.1 µM): -4%
COc1cc(Nc2ncc(F)c(Nc3ccc4c(n3)NC(=O)C(C)(C)O4)n2)cc(OC)c1OC  inhibition (binding; 10 µM): 73%
O=c1[nH]c2ccccc2n1C1CCN(Cc2ccc(-c3[nH]c4cc5ncnc5cc4nc3-c3ccccc3)cc2)CC1  remaining signal (cell-free assay; 0.5 µM): 109%
Cn1cc(-c2cccc(N3CCc4c(sc5c4CC(C)(C)C5)C3=O)c2CO)cc(Nc2ccncn2)c1=O  inhibition (enzyme activity, inhibitor; 1 µM): 1%
Cn1cncc1[C@](O)(COc1ccc(C#N)cc1-c1ccc(OC(F)(F)F)cc1)c1ccc(C#N)cc1  remaining binding (cell-free assay, competition with immobilised ligand; 1 µM): 79%
CC(C)(C)c1cc(C=C(C#N)C#N)cc(Br)c1O  remaining activity (enzyme activity, inhibitor; 0.5 µM): 108%
